Experimental data pooled from the literature.
Cell line: PC-3
Read-out: cell growth or viability

SMILES	method	concentration	time	endpoint	value
Cc1c(OCC(F)(F)F)ccnc1COc1ccc(NC(=O)Nc2cccc(C(F)(F)F)c2)cc1	MTT		72 h	IC50	> 100000 nM
COc1cc2ncnc(Nc3ccc(F)c(Cl)c3)c2cc1NC(=O)N/N=C/c1cccn1CCN1CCN(C)CC1	MTT		72 h	IC50	2080 nM
COc1ccc(C(=O)/C=C/c2ccc3ccccc3c2)cc1S(N)(=O)=O	SRB		48 h	GI50	1800 nM
Cc1cc(C)cc(COc2cc3c(cc2OCc2cc(C)cc(C)c2)[C@H]2C[C@](O)(Cc4cn(Cc5cnccn5)nn4)C[C@H](C)N2CC3)c1	MTT			IC50	480 nM
COc1cccc(/C=C2\SC(=S)N(CC(=O)Nc3ccccc3)C2=O)c1	MTT	10 µM		inhibition	10.6%
COc1ccc(C(=O)/C=C/c2cccc(Cl)c2Cl)cc1S(N)(=O)=O	SRB		48 h	GI50	4500 nM
O=C(N/N=C/CN1CCOCC1)Nc1cc2c(Nc3ccc(F)c(Cl)c3)ncnc2cc1O[C@H]1CCOC1	MTT		72 h	IC50	3390 nM
C=CCOc1cccc(NC(=O)C2CCCN(C(=O)c3cc(C(F)(F)F)cc(C(F)(F)F)c3)C2)c1 (centres unmarked)	WST-1	100 µM		inhibition	0%
COc1ccc(C(=O)/C=C/c2cccc(Cl)c2)cc1S(N)(=O)=O	SRB		48 h	GI50	2200 nM
O=C(CN1C(=O)/C(=C/c2ccccc2Cl)SC1=S)Nc1ccccc1	MTT	10 µM		inhibition	22.6%
COc1cc2ncnc(Nc3ccc(F)c(Cl)c3)c2cc1NC(=O)N/N=C/CN(C)C	MTT		72 h	IC50	2780 nM
COc1ccccc1/C=C1\SC(=S)N(CC(=O)Nc2ccccc2)C1=O	MTT	10 µM		inhibition	29%
Cc1c(OCC(F)(F)F)ccnc1COc1ccc(NC(=O)Nc2ccc(Cl)cc2)cc1	MTT		72 h	IC50	> 100000 nM
COc1cc2ncnc(Nc3ccc(F)c(Cl)c3)c2cc1NC(=O)N/N=C/c1cccn1CCCN1CCOCC1	MTT		72 h	IC50	50 nM
O=C(Nc1cccc(CN2CCOCC2)c1)C1CCCN(C(=O)c2cc(C(F)(F)F)cc(C(F)(F)F)c2)C1 (centres unmarked)	WST-1	100 µM		inhibition	0%
Cc1cc(C)cc(COc2cc3c(cc2OCc2cc(C)cc(C)c2)[C@H]2C[C@](O)(Cc4cn(-c5ccccc5)nn4)C[C@H](C)N2CC3)c1	MTT			IC50	264 nM

SMILES	method	concentration	time	endpoint	value
COc1cc2ncnc(Nc3ccc(F)c(Cl)c3)c2cc1NC(=O)N/N=C/c1cccn1CCN1CCCCC1	MTT		72 h	IC50	2240 nM
COc1ccc(-c2ccc(-c3ccc(C(=N)N)nc3)s2)cc1				GI50	1680 nM
O=C(CN1C(=O)/C(=C/c2cccs2)SC1=S)Nc1ccccc1	MTT	10 µM		inhibition	5.3%
O=C(Nc1ccc(Cl)cn1)C1CCCN(C(=O)c2cc(C(F)(F)F)cc(C(F)(F)F)c2)C1 (centres unmarked)	WST-1	100 µM		inhibition	0%
COc1ccc(C(=O)/C=C/c2c(F)cccc2Cl)cc1S(N)(=O)=O	SRB		48 h	GI50	4700 nM
O=C(N/N=C/c1cccn1CCN1CCCCC1)Nc1cc2c(Nc3ccc(F)c(Cl)c3)ncnc2cc1O[C@H]1CCOC1	MTT		72 h	IC50	1570 nM
COc1ccnc(COc2ccc(NC(=O)Nc3cccc(C(F)(F)F)c3)cc2)c1OC	MTT		72 h	IC50	75000 nM
O=C(CN1C(=O)/C(=C/c2ccccn2)SC1=S)Nc1ccccc1	MTT	10 µM		inhibition	30.5%
CN(C)C/C=N/NC(=O)Nc1cc2c(Nc3ccc(F)c(Cl)c3)ncnc2cc1O[C@H]1CCOC1	MTT		72 h	IC50	6510 nM
CCOc1ccc(/C=C2\SC(=S)N(CC(=O)Nc3ccccc3)C2=O)cc1	MTT	10 µM		inhibition	38%
C=CS(=O)(=O)Nc1ccc(Cn2cc(C[C@@]3(O)C[C@@H]4c5cc(OCc6cc(C)cc(C)c6)c(OCc6cc(C)cc(C)c6)cc5CCN4[C@@H](C)C3)nn2)cc1	MTT			IC50	576 nM
COc1ccc(C(=O)/C=C/c2ccc(Cl)c(Cl)c2)cc1S(N)(=O)=O	SRB		48 h	GI50	1900 nM
Cc1cc(C)cc(COc2cc3c(cc2OCc2cc(C)cc(C)c2)[C@H]2C[C@](O)(Cc4cn(CCc5ccc(N)cc5)nn4)C[C@H](C)N2CC3)c1	MTT			IC50	490 nM
COc1cccc(NC(=O)C2CCCN(C(=O)c3cc(C(F)(F)F)cc(C(F)(F)F)c3)C2)c1 (centres unmarked)	WST-1	100 µM		inhibition	0%
NC1(C(=O)N[C@@H](CCO)c2ccc(Cl)cc2)CCN(c2ncnc3[nH]ccc23)CC1			72 h	GI50	> 8000 nM
O=C(CN1C(=O)/C(=C/c2ccc(Cl)cc2Cl)SC1=S)Nc1ccccc1	MTT	10 µM		inhibition	19.2%
